Measured values gathered from unrelated publications.
DYRK2: Dual specificity tyrosine-phosphorylation-regulated kinase 2 (DYRK2, Homo sapiens, UniProt Q92630)
ADAM17: Disintegrin and metalloproteinase domain-containing protein 17 (ADAM17, Homo sapiens, UniProt P78536)

SMILES	target	effect on	action	technique	tested at	inhibition [%]
C[C@H](C(=O)N[C@H]1COc2ccccc2[C@@H]1S(C)(=O)=O)c1ccc(F)cc1	Vasopressin V1b receptor (AVPR1B, Homo sapiens, UniProt P47901)	cell-free assay			10 µM	26
C#Cc1n[nH]c2c(-c3cn([C@@H](C)c4ccccn4)c(=O)[nH]c3=O)cc(F)cc12	DYRK2	enzyme activity	inhibitor		0.1 µM	-0.2
COc1c2c(cc3c1OCO3)CC[N+](C)=C2.[Cl-]	Glycogen synthase kinase-3 beta (GSK3B, Homo sapiens, UniProt P49841)	enzyme activity	inhibitor	ADP detection	100 µM	9.2
N=C(N)c1ccc2cc(OC(=O)c3ccc(N=C(N)N)cc3)ccc2c1	ADAM17	enzyme activity	inhibitor		10 µM	5
CCN(CC)CCCC[C@H](NC(=O)[C@H](CC(C)C)NC(=O)[C@H](C)NC(=O)[C@H](Cc1ccccc1)NC(=O)c1ccc(C(C)(C)C)cc1)C(=O)N[C@@H](CO)C(=O)OC	Vasopressin V1a receptor (AVPR1A, Homo sapiens, UniProt P37288)	ligand displacement		radioligand	10 µM	85
Cn1cc(-c2cc(F)cc(N3CCn4c(cc5c4CCCC5)C3=O)c2CO)cc(Nc2ccc(N3CCN(C4COC4)CC3)cn2)c1=O	Phosphatidylinositol 4,5-bisphosphate 3-kinase catalytic subunit alpha isoform (PIK3CA, Homo sapiens, UniProt P42336)	enzyme activity	inhibitor		0.1 µM	-7
COCc1c(-c2cc3cc(C)cc(OC)c3s2)c2c(N)ncnn2c1CN1CCNC(=O)C1	Motilin receptor (MLNR, Homo sapiens, UniProt O43193)	ligand displacement		radioligand	10 µM	18
CC(C)C[C@H](CC(=O)NO)C(=O)N[C@H](C(=O)N[C@@H](C)C(=O)NCCN)C(C)(C)C	ADAM17	enzyme activity	inhibitor		10 µM	73
C#Cc1n[nH]c2c(-c3cn([C@@H](C)c4ccccc4)c(=O)[nH]c3=O)cc(F)cc12	DYRK2	enzyme activity	inhibitor		0.1 µM	7.9
CN(CCN1CCC(OC(=O)Nc2ccccc2-c2ccccc2)CC1)C(=O)c1ccc(CN2CCC(C(N)=O)CC2)cc1	4-aminobutyrate aminotransferase, mitochondrial (Rattus norvegicus, UniProt P50554)	enzyme activity	inhibitor		1 µM	-12
CN(C)C(=O)COC(=O)Cc1ccc(OC(=O)c2ccc(NC(=N)N)cc2)cc1	ADAM17	enzyme activity	inhibitor		10 µM	6
c1ccc(C(NCCNC(c2ccccc2)c2ccccc2)c2ccccc2)cc1	Gamma-aminobutyric acid type B receptor subunit 1 (GABBR1, Homo sapiens, UniProt Q9UBS5)	cell-free assay			10 µM	-14
COc1cc(Nc2ncc(F)c(Nc3ccc4c(n3)NC(=O)C(C)(C)O4)n2)cc(OC)c1OC	Mitogen-activated protein kinase kinase kinase 12 (MAP3K12, Homo sapiens, UniProt Q12852)	binding		competition with immobilised ligand	10 µM	32
